The record followed here is ChEMBL document CHEMBL1152329, “The marine sponge Diacarnus bismarckensis as a source of peroxiterpene inhibitors of Trypanosoma brucei, the causative agent of sleeping sickness” (J Nat Prod, 2009).

Converted amounts (≈) assume the structure as drawn. Bounds are passed on as bounds.

In one experiment the test system is Trypanosoma brucei. The experiment is described as follows: Antitrypanosomal activity against Trypanosoma brucei. Format: functional, organism-based.
Settings: not given
Summed up: (§1)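 T. brucei brucei strain 221 cultured in complete HMI-9 with 10% FBS, 10% Serum Plus and penicillin/streptomycin; seeded at 1×10^5 per mL and exposed to test samples delivered in 10% DMSO for 48 h at 37 °C, 5% CO2. Vehicle wells served as 0% inhibition and 1 mM thimerosal stock as 100%. Viability read as ATP bioluminescence after CellTiter-Glo lysis.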
As usually defined, the IC50 is the concentration needed to halve the response being measured. The low end stands for greater potency, the high end for weaker potency. `ClCCl` [METHYLENE CHLORIDE] showed an IC50 of 0.3 µg/mL.
On the same count and under the same terms, in the case of `C=C1CCC[C@@H]2[C@@H](CC[C@@]3(C)CC[C@H]([C@H](C)C(=O)O)OO3)[C@H](C)CC[C@@]12C` [SIGMOSCEPTRELLIN B] it was 0.2 µg/mL (≈ 0.528 µM).

The next experiment concerns Trypanosoma brucei brucei. The experiment is described as follows: Antitrypanosomal activity against Trypanosoma brucei brucei 221 after 48 hrs. In kind it is functional, organism-based. To be noted: Trypanosoma brucei, 221, 48 h. Summed up:
as §1
Take `C=C1CCCC(C)(C)C1CC[C@]1(C)CC[C@@H]([C@@H](C)C(=O)OC)OO1` (stereo partly specified): half-maximal inhibition (IC50) required 2 µg/mL (≈ 5.91 µM).
Turning to `COC(=O)[C@H](C)[C@H]1CC[C@@](C)(CC/C=C(\C)CCC(=O)C(C)(C)CCCC(C)=O)OO1`, half-maximal inhibition (IC50) required 5 µg/mL (≈ 11.4 µM).
On the same count and under the same terms, for `C=C1CCC[C@@H]2[C@@](C)(CC[C@]3(C)CC[C@H]([C@@H](C)C(=O)OC)OO3)[C@H](C)CC[C@@]12C` the value was 2 µg/mL (≈ 4.92 µM); for `C=C1CCC[C@@H]2[C@@](C)(CC[C@]3(C)CC[C@H]([C@@H](C)C(=O)O)OO3)[C@H](C)CC[C@@]12C`, 1 µg/mL (≈ 2.55 µM).
The same measure, in the same setting: for `CC1=C(CC/C(C)=C/CC[C@]2(C)CC[C@H]([C@@H](C)C(=O)O)OO2)C(C)(C)CCC1` the value was 0.9 µg/mL (≈ 2.29 µM).
As for `COC(=O)[C@H](C)[C@@H]1CC[C@@](C)(CC/C=C(\C)CCC(=O)C(C)(C)CCCC(C)=O)OO1`, the IC50 was 3 µg/mL (≈ 6.84 µM).
Same read-out and setting: for `COC(=O)[C@H](C)[C@H](O)CC[C@](C)(O)CCCC(C)CCC(=O)C(C)(C)CCCC(C)=O` (stereo partly specified) the value was greater than 25 µg/mL; for `CC(=O)CCCC(C)(C)C(=O)CC/C(C)=C/CC[C@]1(C)CC[C@H]([C@@H](C)C(=O)O)OO1` [(+)-MUQUBILONE B], 2 µg/mL (≈ 4.71 µM).
In the case of `C=C1CCC[C@@H]2[C@@H](CC[C@@]3(C)CC[C@H]([C@H](C)C(=O)O)OO3)[C@H](C)CC[C@@]12C` [SIGMOSCEPTRELLIN B], the IC50 was 0.2 µg/mL (≈ 0.528 µM).

In the next experiment the test system is Trypanosoma brucei rhodesiense. The experiment is described as follows: Antitrypanosomal activity against Trypanosoma brucei rhodesiense STIB 900.
Settings: not given
Format: functional, organism-based.
With `CC(C)(N)CNC(=O)CC1CC[C@]2(CC1)OC[C@]1(O2)C2CC3CC(C2)CC1C3` (stereo partly specified), the IC50 was found to be 0.9 µg/mL (≈ 2.3 µM).
For the compound `C[C@@H]1CC[C@H]2[C@@H](C)C(=O)O[C@@H]3O[C@@]4(C)CC[C@@H]1[C@]32OO4` [ARTEMISININ], the IC50 is 25 µg/mL (≈ 88.5 µM).
On the same count and under the same terms, for `CC(C)(N)CNC(=O)C[C@H]1CC[C@]2(CC1)OO[C@]1(O2)C2CC3CC(C2)CC1C3` [OZ277] the value was 0.6 µg/mL (≈ 1.53 µM).

In the next experiment the test system is Trypanosoma brucei rhodesiense. Description: Antitrypanosomal activity against Trypanosoma brucei rhodesiense trypomastigotes after 72 hrs. In kind it is functional, organism-based.
Settings: not given
In turn, `C[C@@H]1CC[C@H]2[C@@H](C)C(=O)O[C@@H]3O[C@@]4(C)CC[C@@H]1[C@]32OO4` [ARTEMISININ] displayed an IC50 of 6 µg/mL (≈ 21.3 µM).
Same read-out and setting: in the case of `N=C(N)c1ccc(OCCCCCOc2ccc(C(=N)N)cc2)cc1` [PENTAMIDINE] it was 0.4 µg/mL (≈ 1.17 µM).
